Blank lines part the entries; values can stand above or below the substance they belong to. *1 amine or outer side, *2 acyl side, *3 side chain or, on linkers, in order; H or OH if unused. Where no end group is shown, it is not given here. [ ]: non-standard residue; d: D form. KCme2 = N-dimethylated aminoethylcysteine, CN(C)CCSC[C@H](N[*:1])C(=O)[*:2]; Me2 = dimethyl group on the Lys side-chain amine
Columns and labels:
53BP1 TTD [1] = molecular target: T1, 53BP1 TTD (Homo sapiens, UniProt Q12888); assay: NMR titration; format: binding; conditions: 1H,15N HSQC, 298 K; for effect of glycine mutation on CSPs in 15N-labeled TTD: 0.1–0.2 mM TTD, glycine mutants of p53KC370me2 peptide
T1 sequence (Q12888 1484-1603): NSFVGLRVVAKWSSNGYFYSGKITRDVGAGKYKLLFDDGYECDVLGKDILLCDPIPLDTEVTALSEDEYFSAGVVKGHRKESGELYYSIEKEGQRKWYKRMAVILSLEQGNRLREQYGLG

53BP1 TTD [2] = molecular target: T1, 53BP1 TTD; conditions: monomeric TTD; ref Roy et al., 2010; cited from earlier work
53BP1 TTD [3] = molecular target: T1, 53BP1 TTD; assay: NMR solution structure of TTD-peptide complex; conditions: 298 K, 25 mM sodium phosphate pH 7.5
Procedure, shortened: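 Complexes of the 53BP1 tandem Tudor domain with dimethylated p53 peptides (residues 363–377 or 376–387) recorded on a 700 MHz cryoprobe in 90% H2O/10% D2O or 100% D2O with 1.5 mM NaN3. Samples were 2 mM 13C/15N-TTD with 6 mM unlabeled peptide, or 2 mM labeled dimethyllysine-analog peptide with 5 mM TTD. Intermolecular NOEs came from filtered 13C-edited NOESY-HSQC.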

GST-tagged 53BP1 TTD = assay: Peptide microarray; format: binding, human; conditions: normalized mean intensities of four arrays
CL-TTD = CL-TTD (Homo sapiens, UniProt Q12888, C1525A/C1535A); assay: NMR titration; format: binding; conditions: 1H,15N HSQC, 298 K, 0.1–0.2 mM CL-TTD
Chain of CL-TTD (Q12888 1481-1603 C1525A/C1535A): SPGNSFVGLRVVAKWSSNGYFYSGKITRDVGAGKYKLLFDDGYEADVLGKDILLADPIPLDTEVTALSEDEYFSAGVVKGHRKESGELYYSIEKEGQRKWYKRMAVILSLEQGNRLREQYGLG

53BP1 TTD [4] = molecular target: T1, 53BP1 TTD; assay: Overall preference of 53BP1 TTD from peptide library, fluorescence and NMR; format: binding; conditions: overall conclusion from library, fluorescence and NMR results

effect of glycine mutation on CSPs in 15N-labeled TTD (53BP1 TTD [1]): Alterations in CSPs
Substance: p53H365GKC370me2: p53KC370me2 peptide with H365 substituted with glycine (GHMRAGSSHL[KCme2]SKKGQST)

effect of glycine mutation on CSPs in 15N-labeled TTD (53BP1 TTD [1]): Alterations in CSPs
Substance: p53H368GKC370me2: p53KC370me2 peptide with H368 substituted with glycine (GHMRAHSSGLCSKKGQST; not fully specified (residue 11))

protein-peptide interface area in NMR ensemble (53BP1 TTD [3]): 707 ± 43 Å^2
Substance: p53K370me2: p53K370me2 (residues 363–377) peptide, chemically synthesized (RAHSSHLK(Me2)SKKGQST)
Kd (53BP1 TTD [2]): 20 µM | site of dimethyllysine indicated by pattern of CSPs (53BP1 TTD [1]): fully consistent with K370me2 occupying the aromatic cage

binding in peptide library screen (GST-tagged 53BP1 TTD): recognized primarily | protein-peptide interface area in NMR ensemble (53BP1 TTD [3]): 678 ± 60 Å^2 | chemical shift / resonance intensity changes in 15N-labelled CL-TTD (CL-TTD): substantial chemical shift changes | preference of 53BP1 TTD module (53BP1 TTD [4]): strong preference
Substance: p53K382me2: p53K382me2 (residues 376–387) peptide, chemically synthesized (STSRHKK(Me2)LMFKT)
Kd (53BP1 TTD [2]): 0.9 µM

Substance: p53KC370me2K372G: p53KC370me2 peptide with K372 substituted with glycine (GHMRAHSSHLCSGKGQST; not fully specified (residue 11))
effect of glycine mutation on CSPs in 15N-labeled TTD (53BP1 TTD [1]): caused the same CSPs as the wild type p53KC382me2 peptide

Substance: p53KC370me2K373G: p53KC370me2 peptide with K373 substituted with glycine (GHMRAHSSHLCSKGGQST; not fully specified (residue 11))
effect of glycine mutation on CSPs in 15N-labeled TTD (53BP1 TTD [1]): caused the same CSPs as the wild type p53KC382me2 peptide

effect of glycine mutation on CSPs in 15N-labeled TTD (53BP1 TTD [1]): Alterations in CSPs
Substance: p53L369GKC370me2: p53KC370me2 peptide with L369 substituted with glycine (GHMRAHSSHGCSKKGQST; not fully specified (residue 11))
